Measured values published in ChEMBL document CHEMBL1131090, “Discovery of N-[2-[5-[Amino(imino)methyl]-2-hydroxyphenoxy]-3, 5-difluoro-6-[3-(4, 5-dihydro-1-methyl-1H-imidazol-2-yl)phenoxy]pyridin-4-yl]-N-methylgl y cine (ZK-807834): a potent, selective, and orally active inhibitor of the blood coagulation enzyme factor Xa” (J Med Chem, 1998).

Columns and labels:
[1] = Inhibitor plasma concentration was measured in dogs on 10 mg/kg oral dosing after 1 hr administration; uM; format: ADME, organism-based, Canis lupus familiaris; parameters: dose 10 mg/kg, route oral; details: dog
Procedure, shortened: (§1)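 Conscious beagles (10–16 kg) were given 10 mg/kg by oral gavage as homogeneous solutions in aqueous acid (n = 3). Plasma inhibitor concentrations were measured at the stated times by an ex vivo FXa inhibition activity assay. For ester/acid pairs, the value is the total ester plus acid concentration.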

[2] = Inhibitor plasma concentration was measured in dogs on 10 mg/kg oral dosing after 2 hr administration; uM; format: ADME, organism-based, Canis lupus familiaris; parameters: dose 10 mg/kg, route oral; details: dog; procedure, shortened: as §1
[3] = target: Coagulation factor X (Homo sapiens, UniProt P00742); assay: Inhibitory potency was measured against human coagulation factor X
[4] = Prothrombin time concentration to give a 2-fold extension activity against pooled lyophilized human plasma.; format: functional
Procedure, shortened: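 Prothrombin time was measured in pooled lyophilized human plasma with Thromboplastin IS on an automated coagulation analyzer. The value is the inhibitor concentration that doubles PT.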

[5] = target: Prothrombin (Homo sapiens, UniProt P00734); assay: Inhibitory potency was measured against human thrombin
Procedure, shortened: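 Purified human thrombin (16 nM final) was assayed chromogenically with S-2302 (300 μM final) in 50 mM Tris-HCl pH 7.5, 150 mM NaCl, 2.5 mM CaCl2, 0.1% PEG 6000 at room temperature. Varying inhibitor concentrations were tested at a substrate level equal to Km, assuming a competitive mechanism, to derive Ki.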

[6] = target: T1, Serine protease 1 (Bos taurus, UniProt P00760); assay: Inhibitory potency was measured against bovine trypsin.
T1 sequence (P00760 whole entry): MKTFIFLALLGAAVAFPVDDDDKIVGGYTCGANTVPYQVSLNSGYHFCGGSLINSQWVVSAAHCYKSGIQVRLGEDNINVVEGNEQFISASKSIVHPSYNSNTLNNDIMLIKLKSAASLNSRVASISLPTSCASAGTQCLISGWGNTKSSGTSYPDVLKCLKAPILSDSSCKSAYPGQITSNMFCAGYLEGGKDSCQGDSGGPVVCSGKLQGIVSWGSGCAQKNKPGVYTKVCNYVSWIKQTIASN

[7] = plasma concentration was measured against the Nonhuman primates (baboon) using FXa inhibition assay after 1 hr; uM; format: ADME, organism-based, Papio
Procedure, shortened: (§2)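 Baboons received a 10 mg/kg oral dose in 1.5% carboxymethylcellulose plus 1% Tween 80 via nasogastric tube (2–4 animals per compound). Plasma inhibitor concentration was determined at the stated times by FXa inhibition assay.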

[8] = plasma concentration was measured against the Nonhuman primates (baboon) using FXa inhibition assay after 2 hr; uM; format: ADME, organism-based, Papio; procedure, shortened: as §2
[9] = plasma concentration was measured against the Nonhuman primates (baboon) using FXa inhibition assay after 3 hr; uM; format: ADME, organism-based, Papio; procedure, shortened: as §2
[10] = plasma concentration was measured against the Nonhuman primates (baboon) using FXa inhibition assay after 4 hr; uM; format: ADME, organism-based, Papio; procedure, shortened: as §2
[11] = plasma concentration was measured against the Nonhuman primates (baboon) using FXa inhibition assay after 6 h; uM; format: ADME, organism-based, Papio; procedure, shortened: as §2
[12] = Inhibitor plasma concentration was measured in dogs on 10 mg/kg oral dosing after 4 hr administration; uM; format: ADME, organism-based, Canis lupus familiaris; parameters: dose 10 mg/kg, route oral; details: dog; procedure, shortened: as §1
[13] = plasma concentration was measured against the Nonhuman primates (cynomolgus monkey) using HPLC after 1 hr; uM
[14] = plasma concentration was measured against the Nonhuman primates (cynomolgus monkey) using HPLC after 2 hr; uM
[15] = plasma concentration was measured against the Nonhuman primates (cynomolgus monkey) using HPLC after 3 hr; uM
[16] = plasma concentration was measured against the Nonhuman primates (cynomolgus monkey) using HPLC after 4 hr; uM

Coagulation factor X, sequence (P00742 41-179 limits assumed): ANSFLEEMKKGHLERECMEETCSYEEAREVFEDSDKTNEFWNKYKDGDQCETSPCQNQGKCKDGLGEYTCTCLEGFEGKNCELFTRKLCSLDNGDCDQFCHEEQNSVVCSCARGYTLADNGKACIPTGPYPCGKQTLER
Coagulation factor X, sequence (P00742 235-488 limits assumed): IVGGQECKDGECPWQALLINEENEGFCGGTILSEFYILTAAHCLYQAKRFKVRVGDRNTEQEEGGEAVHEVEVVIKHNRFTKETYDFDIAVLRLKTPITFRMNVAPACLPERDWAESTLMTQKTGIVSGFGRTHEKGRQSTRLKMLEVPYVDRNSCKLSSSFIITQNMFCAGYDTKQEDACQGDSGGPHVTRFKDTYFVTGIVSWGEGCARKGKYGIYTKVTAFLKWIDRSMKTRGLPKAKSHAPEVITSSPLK

Compound | Ki [3] [nM] | Ki [5] [nM] | Ki [6] [nM] | other results
CN(C)C(=O)c1cccc(Oc2nc(Oc3cc(C(=N)N)ccc3O)c(F)c(OC3CCN(CC(=O)O)CC3)c2F)c1 | 0.65 | 192 | 770 | concentration at 1 h [1]: 300 nM; concentration at 2 h [2]: 100 nM; PT extension [4]: 850 nM
N=C(N)c1ccc(Oc2cccc(Oc3ccc(C(=N)N)cc3)n2)cc1 | 400 | 550 | 2800 | 
Cn1ccnc1-c1cccc(Oc2cc(C(=O)O)cc(Oc3cc(C(=N)N)ccc3O)n2)c1 | 9 | 180 | 660 | 
N=C(N)c1ccc(O)c(Oc2cc(C(=O)O)cc(Oc3cccc(-n4ccnc4)c3)n2)c1 | 26 | 1400 | 1200 | 
COc1ccc(C(=N)N)cc1Oc1nc(Oc2cccc(C(=O)N(C)C)c2)c(F)c(C)c1F | 740 | > 5000 | 4300 | 
Cc1c(F)c(Oc2cccc(CN(C)C)c2)nc(Oc2cccc(C(=N)N)c2)c1F | 640 | 22000 |  | 
N=C(N)c1ccc(O)c(Oc2cc(C(=O)O)cc(Oc3cccc(C4=NCCN4)c3)n2)c1 | 85 | > 5000 | 1400 | 
N=C(N)c1ccc(Oc2cccc(Oc3cccc(C(=N)N)c3)n2)cc1 | 130 | 1200 | 1900 | 
CCOC(=O)[C@@H]1C[C@@H](Oc2c(F)c(Oc3cccc(C4=NCCN4C)c3)nc(Oc3cc(C(=N)N)ccc3O)c2F)CN1 | 0.43 | 140 | 330 | concentration at 1 h [7]: 200 nM; concentration at 2 h [8]: 300 nM; concentration at 3 h [9]: 600 nM; concentration at 4 h [10]: 500 nM; concentration at 6 h [11]: 300 nM; concentration at 1 h [1]: 3500 nM; concentration at 2 h [2]: 3400 nM; PT extension [4]: 300 nM; concentration at 4 h [12]: 2600 nM
CCOC(=O)CN1CCC(Oc2c(F)c(Oc3cccc(C4=NCCN4C)c3)nc(Oc3cc(C(=N)N)ccc3O)c2F)CC1 | 0.31 | 190 | 300 | concentration at 1 h [1]: 300 nM; concentration at 2 h [2]: 300 nM; PT extension [4]: 240 nM; concentration at 4 h [12]: 200 nM
CN1CCN=C1c1cccc(Oc2nc(Oc3cc(C(=N)N)ccc3O)c(F)c(O[C@H]3CN[C@H](C(=O)O)C3)c2F)c1 | 0.33 | 250 | 310 | concentration at 1 h [1]: 3200 nM; concentration at 2 h [2]: 2200 nM; PT extension [4]: 670 nM; concentration at 4 h [12]: 800 nM
CN1CCN=C1c1cccc(Oc2nc(Oc3cc(C(=N)N)ccc3O)c(F)c(OC3CCN(CC(=O)O)CC3)c2F)c1 | 0.24 | 125 | 330 | concentration at 1 h [7]: 100 nM; concentration at 3 h [9]: 100 nM; concentration at 4 h [10]: 200 nM; concentration at 6 h [11]: 700 nM; concentration at 1 h [1]: 5500 nM; concentration at 2 h [2]: 3800 nM; PT extension [4]: 220 nM; concentration at 4 h [12]: 1200 nM; concentration at 1 h [13]: 100 nM
CCOC(=O)[C@@H]1C[C@@H](Oc2c(F)c(Oc3cccc(C(=O)N(C)C)c3)nc(Oc3cc(C(=N)N)ccc3O)c2F)CN1 | 0.71 | 280 | 740 | concentration at 1 h [1]: 300 nM; concentration at 2 h [2]: 200 nM; PT extension [4]: 1400 nM; concentration at 4 h [12]: 100 nM
CCOC(=O)CN(C)c1c(F)c(Oc2cccc(C3=NCCN3C)c2)nc(Oc2cc(C(=N)N)ccc2O)c1F | 0.26 | 630 | 240 | concentration at 1 h [1]: 200 nM; concentration at 2 h [2]: 200 nM; PT extension [4]: 630 nM; concentration at 4 h [12]: 100 nM
Cc1c(F)c(Oc2cccc(C(=O)N(C)C)c2)nc(Oc2cc(C(=N)N)ccc2O)c1F |  | 1100 | 1100 | 
N=C(N)c1cccc(Oc2nc(Oc3cccc(C(=N)N)c3)c(F)cc2F)c1 | 24 | 37000 | 1200 | 

Compound | Ki [3] [nM] | Ki [5] [nM] | Ki [6] [nM] | other results
N=C(N)c1cccc(Oc2cc(C(=O)O)cc(Oc3cccc(C(=N)N)c3)n2)c1 | 59 | 27000 | 570 | 
N=C(N)c1cccc(Oc2nc(Oc3cccc(C(=N)N)c3)c(Cl)cc2Cl)c1 | 130 | > 5000 | 2100 | 
Cc1c(F)c(Oc2cccc(C(=N)N)c2)nc(Oc2cccc(C(=N)N)c2)c1F | 13 | 22000 | 810 | 
N=C(N)c1ccc(Oc2nc(Oc3ccc(C(=N)N)cc3)c(Cl)cc2Cl)cc1 | 620 | 1400 | 2700 | 
N=C(N)c1cccc(Oc2cccc(Oc3cccc(C(=N)N)c3)n2)c1 | 53 | 14000 | 1100 | 
N=C(N)c1ccc(/C=C2/CCCC/C(=C/c3ccc(C(=N)N)cc3)C2=O)cc1 | 0.66 |  | 33 | 
Cc1c(F)c(Oc2cccc(C(=N)N)c2)nc(Oc2cccc(C(=O)N(C)C)c2)c1F | 80 | 15000 | 2700 | 
CN(C)C(=O)c1cccc(Oc2nc(Oc3cc(C(=N)N)ccc3O)c(F)c(N(C)CC(=O)O)c2F)c1 | 0.41 | 4500 | 1100 | concentration at 1 h [1]: 300 nM; concentration at 2 h [2]: 400 nM; PT extension [4]: 1000 nM
CN(C)C(=O)c1cccc(Oc2cc(C(=O)O)cc(Oc3cc(C(=N)N)ccc3O)n2)c1 | 3.9 | 1100 | 300 | 
CNC(=O)c1cccc(Oc2nc(Oc3cccc(C(=N)N)c3)c(F)c(C)c2F)c1 | 1300 |  |  | 
Cc1c(F)c(Oc2cccc(C(=O)N(C)C)c2)nc(Oc2cc(C(=N)N)ccc2N)c1F | 14 | 2300 | 550 | 
Cc1c(F)c(Oc2cccc(C(=N)N)c2)nc(Oc2cccc(C(N)=O)c2)c1F | 280 | > 5000 | > 5000 | 
Cc1c(F)c(Oc2ccccc2)nc(Oc2cccc(C(=N)N)c2)c1F | > 5000 | > 5000 |  | 
Cc1c(F)c(Oc2cccc(C(=N)N)c2)nc(Oc2cccc(N(C)C)c2)c1F | 160 | 2600 | 1900 | 
CN1CCN=C1c1cccc(Oc2cc(C(=O)O)cc(Oc3cc(C(=N)N)ccc3O)n2)c1 | 2.4 | 810 | 220 | 
CN1CCN=C1c1cccc(Oc2nc(Oc3cc(C(=N)N)ccc3O)c(F)c(N(C)CC(=O)O)c2F)c1 [FIDEXABAN] |  | 2000 | 280 | concentration at 1 h [7]: 300 nM; concentration at 2 h [8]: 600 nM; concentration at 3 h [9]: 900 nM; concentration at 4 h [10]: 1100 nM; concentration at 6 h [11]: 1000 nM; concentration at 1 h [1]: 3000 nM; concentration at 2 h [2]: 2100 nM; PT extension [4]: 230 nM; concentration at 4 h [12]: 700 nM; concentration at 1 h [13]: 200 nM; concentration at 2 h [14]: 500 nM; concentration at 3 h [15]: 700 nM; concentration at 4 h [16]: 1200 nM
